# Source: ChEMBL document CHEMBL3745671, “Discovery of N-[5-(6-Chloro-3-cyano-1-methyl-1H-indol-2-yl)-pyridin-3-ylmethyl]-ethanesulfonamide, a Cortisol-Sparing CYP11B2 Inhibitor that Lowers Aldosterone in Human Subjects” (J Med Chem, 2015)
# Activity calls are given as the source filed them. The calls are words filed in the database; no cut-off is given here.
# Assays:
# [1] = target: T1, CYP19 (aromatase) (Homo sapiens, UniProt P11511); experiment: Inhibition of human CYP19 at 10 uM preincubated for 10 mins with NADPH followed by protein addition measured after 90 mins by fluorometric analysis
# T1 sequence (P11511 whole entry): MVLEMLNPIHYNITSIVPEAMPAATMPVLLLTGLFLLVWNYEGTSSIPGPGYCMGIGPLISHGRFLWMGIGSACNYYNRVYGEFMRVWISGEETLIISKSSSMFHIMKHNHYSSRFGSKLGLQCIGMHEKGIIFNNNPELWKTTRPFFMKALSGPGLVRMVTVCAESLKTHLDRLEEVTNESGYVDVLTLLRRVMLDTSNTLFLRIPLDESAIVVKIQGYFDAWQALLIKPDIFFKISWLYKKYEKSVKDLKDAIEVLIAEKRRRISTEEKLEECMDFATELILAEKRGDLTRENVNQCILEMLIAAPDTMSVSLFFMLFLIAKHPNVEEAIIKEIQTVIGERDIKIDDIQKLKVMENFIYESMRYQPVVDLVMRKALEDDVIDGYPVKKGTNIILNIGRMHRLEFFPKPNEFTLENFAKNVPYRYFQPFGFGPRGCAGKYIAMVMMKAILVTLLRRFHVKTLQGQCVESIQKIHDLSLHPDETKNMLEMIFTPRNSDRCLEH
# [2] = Half life in rat liver microsomes after 30 mins by LC/MS/MS analysis; type: ADME
# [3] = Half life in human liver microsomes after 30 mins by LC/MS/MS analysis; type: ADME
# [4] = Clearance in continuous angiotensin-2 infusion Sprague-Dawley rat model at 3 mg/kg, po and 1 mg/kg, iv; type: ADME, organism-based; conditions: in vivo
# [5] = Oral bioavailability in continuous angiotensin 2 infusion Sprague-Dawley rat model at 3 mg/kg; type: ADME, organism-based; conditions: in vivo
# In short: (§1)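 Male Sprague Dawley rats, 200–300 g. IV: 0.3 mg/1 mL/kg (free base) slow injection via jugular vein, n=2. Oral gavage at 1 mg/5 mL/kg or 3 mg/5 mL/kg in solution, n=3. Jugular catheter blood at 5 min (iv only), 0.25–8 h into EDTA; plasma after protein precipitation with acetonitrile containing internal standard, HPLC-MS; noncompartmental parameters.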
# [6] = Half life in continuous angiotensin 2 infusion Sprague-Dawley rat model at 3 mg/kg, po and 1 mg/kg, iv; type: ADME, organism-based; conditions: in vivo
# [7] = AUC (0 to 24 hrs) in continuous angiotensin 2 infusion Sprague-Dawley rat model at 3 mg/kg, po; type: ADME, organism-based; design: time < 24 hr, dose 3 mg/kg, route oral; conditions: in vivo; in short: as §1
# [8] = target: T2, Cytochrome P450 11B2, mitochondrial (Rattus norvegicus, UniProt P30099); experiment: Inhibition of recombinant rat CYP11B2 using 11-deoxycorticosterone as substrate after 2 hrs by scintillation proximity assay
# T2 sequence (P30099 whole entry): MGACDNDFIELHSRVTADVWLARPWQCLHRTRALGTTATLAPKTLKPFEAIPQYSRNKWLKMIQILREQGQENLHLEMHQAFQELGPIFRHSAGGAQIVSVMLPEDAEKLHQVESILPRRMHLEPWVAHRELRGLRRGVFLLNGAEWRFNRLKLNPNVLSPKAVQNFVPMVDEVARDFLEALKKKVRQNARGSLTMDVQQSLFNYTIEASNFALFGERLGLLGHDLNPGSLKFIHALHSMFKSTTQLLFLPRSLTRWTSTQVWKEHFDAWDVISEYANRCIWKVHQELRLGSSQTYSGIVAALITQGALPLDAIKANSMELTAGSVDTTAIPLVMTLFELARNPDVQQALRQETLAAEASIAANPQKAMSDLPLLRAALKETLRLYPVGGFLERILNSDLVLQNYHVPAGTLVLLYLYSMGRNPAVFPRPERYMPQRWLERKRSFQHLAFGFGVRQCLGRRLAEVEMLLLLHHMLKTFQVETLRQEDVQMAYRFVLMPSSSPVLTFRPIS
# [9] = Inhibition of CYP11B2 in cynomolgus monkey adrenal homogenates assessed as inhibition of aldosterone secretion; type: tissue-based, Macaca fascicularis
# In short: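 Cynomolgus monkey adrenal homogenates, with 11-DOC as substrate; aldosterone secretion inhibition determined as IC50.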
# [10] = tested on: Plasma; experiment: Drug uptake in plasma of po dosed chair-trained chronically cannulated cynomolgus monkey model compound administered followed by ACTH challenge for 3 hrs measured up to 8 hrs post challenge by LC/MS/MS analysis; type: ADME, organism-based, Macaca fascicularis; conditions: in vivo
# In short: (§2)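 Conscious chair-trained, chronically cannulated male cynomolgus monkeys; vascular access port via Huber needle. Baseline blood (heparin) before dosing; methylcellulose suspension po at 0.03, 0.1, 0.3 or 3 mg/kg (n=3/dose) or vehicle (n=6, same animals). ACTH(1–24) 3000 ng/kg iv 3 h post-dose; sampling 0.125–1 h post-ACTH, up to 8 h, and 23.5 and 24 h. Aldosterone and cortisol by RIA; drug by LC/MS/MS (LLOQ 0.26 nmol/L, lower values set to zero).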
# [11] = tested on: Plasma; experiment: Drug uptake in plasma of chair-trained chronically cannulated cynomolgus monkey model at 0.03 to 3 mg/kg, po compound administered followed by ACTH challenge for 3 hrs measured at 24 hrs by LC/MS/MS analysis; type: ADME, organism-based, Macaca fascicularis; conditions: in vivo; in short: as §2
# [12] = tested on: Cynomolgus monkey; experiment: Decrease in ACTH-stimulated plasma aldosterone level in po dosed chair-trained chronically cannulated cynomolgus monkey model compound administered followed by ACTH challenge for 3 hrs measured after 24 hrs by LC/MS/MS analysis; type: functional, organism-based; conditions: Macaca fascicularis; in short: as §2
# [13] = tested on: Cynomolgus monkey; experiment: Decrease in plasma cortisol level in chair-trained chronically cannulated cynomolgus monkey model measured after 24 hrs […]; type: functional, organism-based; conditions: Macaca fascicularis; in short: as §2
# [14] = Tmax in healthy human at 30 mg/kg, po bid; type: ADME, organism-based; conditions: in vivo
# In short: (§3)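 Double-blind, randomized, placebo-controlled study in healthy male and female volunteers aged 18-63 on a restricted sodium/potassium diet. Oral bid doses of 30, 60, 100 or 200 mg, drug:placebo 5:2. N per dose 10–17. AUCtau, Cmax and median Tmax reported; dose-normalized values are AUCtau/dose and Cmax/dose.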
# [15] = Tmax in healthy human at 60 mg/kg, po bid; type: ADME, organism-based; conditions: in vivo; in short: as §3
# [16] = Cmax in healthy human at 30 mg/kg, po bid; type: ADME, organism-based; design: dose 30 mg/kg, route oral; conditions: in vivo; in short: as §3
# [17] = Cmax in healthy human at 100 mg/kg, po bid; type: ADME, organism-based; design: dose 100 mg/kg, route oral; conditions: in vivo; in short: as §3
# [18] = tested on: Homo sapiens; experiment: Dose normalized AUCtau in healthy human at 60 mg/kg, po bid; type: ADME, organism-based; conditions: in vivo; in short: as §3
# [19] = tested on: Homo sapiens; experiment: Dose normalized AUCtau in healthy human at 100 mg/kg, po bid; type: ADME, organism-based; conditions: in vivo; in short: as §3
# [20] = tested on: Homo sapiens; experiment: Dose normalized Cmax in healthy human at 60 mg/kg, po bid; type: ADME, organism-based; conditions: in vivo; in short: as §3
# [21] = tested on: Homo sapiens; experiment: Dose normalized Cmax in healthy human at 200 mg/kg, po bid; type: ADME, organism-based; conditions: in vivo; in short: as §3
# [22] = tested on: Homo sapiens; experiment: Decrease in urinary aldosterone excretion in po dosed human administered as bid measured over 24 hrs; type: functional, organism-based; conditions: Urine
# In short: (§4)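 Healthy male and female volunteers, 18-63 years, restricted sodium/potassium diet; double-blind randomized placebo-controlled, oral 30, 60, 100 or 200 mg bid (drug:placebo 5:2).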
# [23] = tested on: Homo sapiens; experiment: Toxicity in human assessed as decrease in urinary cortisol level at 30 to 200 mg/kg, po bid measured over 24 hrs; type: organism-based, Urine; conditions: in vivo, in the assay text read “30 to 200 mg” for “30 to 200 mg/kg”; in short: as §4
# [24] = tested on: Homo sapiens; experiment: Toxicity in human assessed as increase in urinary 11-deoxycortisol level at 30 to 200 mg/kg, po bid measured over 24 hrs; type: organism-based, Urine; conditions: in vivo, in the assay text read “30 to 200 mg” for “30 to 200 mg/kg”; in short: as §4
compound,measurement,setting,value
CCS(=O)(=O)NCc1cncc(-c2c(C#N)c3ccc(Cl)cc3n2C)c1,"inhibition at 1.5 h, 10 µM",[1],82%
same,half-life,[2],0.467 h
same,half-life,[3],1.28 h
same,clearance,[4],18 mL/min/kg
same,bioavailability,[5],84%
same,half-life,[6],1.1 h
same,AUC(0-t) at 24 h,[7],5.79 µM·h
same,IC50,[8],27400 nM
same,IC50,[9],10 nM
same,Drug uptake,[10],Dose-dependent effect
same,Drug uptake,[11],Active
same,Activity,[12],Dose-dependent effect
same,EC50,[12],8.5 nM
same,ED50,[12]; po,0.061 mg/kg
same,Activity,[13],inactive
same,Tmax,[14],4 h
same,Tmax,[15],3 h
same,Cmax,[16],117 ng/mL
same,Cmax,[17],173 ng/mL
same,AUC/dose,[18],17.1 ng·h/mL/mg
same,AUC/dose,[19],12.7 ng·h/mL/mg
same,Cmax/dose,[20],2.8 ng/mL
same,Cmax/dose,[21],1.5 ng/mL
same,Activity,[22],Dose-dependent effect
same,Activity,[23],Non-toxic
same,Activity,[24],Non-toxic
